# Bioassay records: PubChem, Sanford-Burnham Center for Chemical Genomics
# Apaf1 activ = activates human Apaf-1 apoptosome; Apaf-1 apoptosome caspase-3 activation, DEVD-Rh110 fluorescence; active compounds read low; O14727; 330,000 compounds, 0.31% hits; activity change, negative = activation, % at 20 µM; AID 489031;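 active = activity change at or below -40% at 20 µM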
#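 Assay system – biochemical Apaf-1 apoptosome reconstitution · Medium – 20 mM HEPES buffer, pH 7.5, containing CHAPS and BSA · Incubation – 30 min preincubation, 50 min reaction, room temperature · Measured by – Caspase-3-released Rh110 fluorescence, 540 nm emission, 480 nm excitation · Read-out – Caspase-3 cleavage activity downstream of Apaf-1 activation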
# Rh110 act interf = interferes with Rh110 fluorescence, flagging false Apaf-1 activators | shares compounds with Apaf1 activ | Rh110 fluorescence interference, quenched caspase reaction, Ex480/Em540 | fluorescence interference (activity change), % at 20 µM, hits read low | 980 tested, under 10 active;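 active = mean activity change at or below -40% when tested at 20 µM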
# Apaf-1 act conf = confirmation of human Apaf-1 activators. shares compounds with Apaf1 activ. reconstituted apoptosome caspase-3 activity, DEVD-Rh110 fluorescence; active compounds read low. activity change, negative = activation, % at 20 µM. 980 compounds, 5% hits. AID 504617;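 active = mean activity change at or below -40%, meaning activation of 40% or more, at 20 µM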
# Apaf1 act interf = Apaf-1 activator counter-screen fluorescence artifact; 55 tested, under 10 active; AID 588592; fluorescence interference counterscreen, Apaf-1 activator assay; shares compounds with Apaf1 activ; EC50, µM; call rule not given here
# Numbers stand for hits; – = inactive; · = no result given. These entries were drawn from the full list.
SMILES,Apaf1 activ,Rh110 act interf,Apaf-1 act conf,others
COc1cc([N+](=O)[O-])ccc1NC(=O)NNC(=O)c1sccc1C,-60,–,–,
COC(=O)C1=C(C)N(Cc2ccccc2)C(=NCCc2c[nH]c3ccccc23)N[C@H]1c1cccc(F)c1,–,·,·,
COc1ccc(-c2nc(-c3ccccc3)c(-c3cccs3)[nH]2)cc1OC,-373,–,–,
COc1cc2nc(N3CCNCC3)nc(N)c2cc1OC,–,·,·,
Clc1ccc(/C=N/Nc2ncnc3ccccc23)cc1Cl,–,·,·,
COC(=O)c1c(N)n(CCCN2CCOCC2)c2nc3ccccc3nc12,-72,–,–,
CCC(CO)Oc1cc(NCc2cccc(Cl)c2)c2ncn(C(C)C)c2c1 (configuration not stated),–,·,·,
O=C1CCN2C=Nc3cccc4ccc1c2c34,–,·,·,
CCc1ccc(S(=O)(=O)/N=C2\C=C(Nc3cccc(C(=O)O)c3)C(=O)c3ccccc32)cc1,–,·,·,
Cc1cccc(C)c1NC(=O)CN1CCN(CCCC(c2ccc(F)cc2)c2ccc(F)cc2)CC1,–,·,·,
Nc1ccc2c(c1)C(=O)C(=O)c1ccccc1-2,–,·,·,
CCN(CC)S(=O)(=O)c1cccc(NC(=O)C2SC(=Nc3ccc(C)cc3C)C(C(=O)NCC3CCCO3)=C2N)c1 (configuration not stated),–,·,·,
Cc1[nH][nH]c(=O)c1C(c1ccc(-c2cccc(C(=O)O)c2)o1)c1c(C)[nH][nH]c1=O,–,·,·,
O=C(C[C@H]1C[C@H](C(=O)N2CCOCC2)[C@@]2(CCC3CCCC3)c3[nH]c4cc(-c5ccco5)ccc4c3CCN2C1=O)NCCCn1ccnc1,–,·,·,
COc1ccc(/C=N/NC(=O)c2nn(-c3ccccc3)c(=O)c3c(N)scc23)cc1,–,·,·,
CCSc1nsc(NC(=O)Nc2ccc(F)cc2F)n1,-95,–,–,
CC(C)(C)c1ccc(-c2nn(CCC#N)cc2/C=N/O)cc1,–,·,·,
COc1ccc(N2CCN(C(=O)Cc3ccc(OC)c(OC)c3)CC2)cc1,-535,–,–,
COc1cc(/C=N/NC(=O)c2ccncc2)ccc1OCC(=O)Nc1cccc([N+](=O)[O-])c1,-125,–,–,
COc1ccc(Cl)cc1C(=O)OCC(=O)NC1CCCC(C)C1C (configuration not stated),-41.4,–,–,
COC(=O)CCC(=O)OC1(C)C(=O)C=C2C=C(C3CC3)N(C3CCCCC3)C=C2C1=O (configuration not stated),–,·,·,
OC(CNCC1CCCO1)Cn1c2ccc(Cl)cc2c2cc(Cl)ccc21 (configuration not stated),–,·,·,
CCn1c(SCC(=O)c2ccc(F)cc2)nnc1-c1ccoc1C,-223.2,–,–,
Cc1cc(C)c(C#N)c(SCC(=O)Nc2nonc2N)n1,–,·,·,
FC(F)(F)c1cc(CCN2CCNC[C@@H]2CC2CCCCC2)cc(C(F)(F)F)c1,–,·,·,
SMILES,Apaf1 activ,Rh110 act interf,Apaf-1 act conf,others
OCC1(Cc2ccccc2)CCN(Cc2ccc(-c3ccco3)cc2)CC1,-82,–,–,
Cn1c(=O)c2c(-c3ccc(C(C)(C)C)cc3)n(N3CCOCC3)cc2n(C)c1=O,-60.2,–,–,
N#CCCn1cc(C(CC(=O)c2ccc(Br)cc2)C(=O)O)c2ccccc21 (configuration not stated),-67,–,-48,Apaf1 act interf=–
CC[C@@H](C)[C@@H]1CN([C@@H](CN2CCC[C@H]2CN2C(N)=NC[C@@H]2Cc2ccccc2)C(C)C)C(=N)N1CCCC1CCCC1,–,·,·,
O=C(Nc1cccc2cccnc12)c1cccc([N+](=O)[O-])c1,-342,–,–,
CC(C)(C)OC(=O)NCCCCCNC(=O)c1nc[nH]c1C(=O)NCCCCCNC(=O)OC(C)(C)C,-50,–,–,
COCCCOc1cc(NCc2ccccc2)c2ncn(C(C)C)c2c1,–,·,·,
CCCNc1c(F)c(F)c2c(C)c3ccccc3nc2c1F,–,·,·,
NC(=O)c1cc(N)ccc1N1CCCC1,–,·,·,
CCCCCCCCCCOC(=O)Cn1c(COc2ccccc2C)[n+](C)c2ccccc21,–,·,·,
O=C(COC(=O)c1ccc([N+](=O)[O-])s1)NNC(=O)c1ccccc1,–,·,·,
COc1ccc(-n2c(N)c(C(=O)NCc3ccco3)c3nc4ccccc4nc32)c(OC)c1,–,·,·,
C#CCOCCOCCOCCNc1nc(N2CCN(C(=O)[C@H](CCCCN)n3cc([C@@H](N)CO)nn3)CC2)nc(N2CCN(C(=O)[C@H](Cc3cc4ccccc4[nH]3)n3cc([C@@H](N)Cc4ccc(O)cc4)nn3)CC2)n1,–,·,·,
CCOc1cc2c(C#N)c(N3CCCCC3)nc(N)c2c(N)n1,–,·,·,
COc1cc(N)c(Cc2nccc3cc(OC)c(OC)cc23)cc1OC,–,·,·,
CN1Cc2c(N3CCOCC3)nc3sc(C(=O)c4ccc(Br)cc4)c(N)c3c2CC1(C)C,–,·,·,
COc1ccc(NC(=O)[C@@H](NC(=O)N2C[C@H]3C[C@@H](C2)c2cccc(=O)n2C3)C(C)C)cc1OC,–,·,·,
O=C(C[n+]1cccc(C(=O)N/N=C/c2ccc(Br)cc2)c1)c1ccccc1,–,·,·,
CC1(c2ccccc2)NC(=O)N(NC(=O)CSc2n[nH]c(N)n2)C1=O (configuration not stated),-279,–,–,
CCN(CC)c1nc(OCCNC(=O)Nc2ccccc2)nc(N(CC)CC)n1,-52,–,–,
Oc1ccc(Br)cc1CNc1cccc2cccnc12,–,·,·,
C[C@H](O)CC(=O)O,–,·,·,
c1csc(-c2nc3c4ccccc4c4ccccc4c3[nH]2)c1,–,·,·,
CCOC(=O)N1CCN(S(=O)(=O)c2ccc(C(=O)N(CCCN(C)C)c3nc4ccc(CC)cc4s3)cc2)CC1,–,·,·,
COc1ccc(C(=O)Nc2ccccc2C(=O)N(Cc2ccco2)C(C(N)=O)C(C)C)cc1 (configuration not stated),-351,–,–,
SMILES,Apaf1 activ,Rh110 act interf,Apaf-1 act conf,others
Cc1ccc(-c2cc(C(=O)NCCCN3CCOCC3)c3ccc(Cl)c(C)c3n2)cc1,–,·,·,
Cc1ccc(C2(C)NC(=O)N(CC(=O)Nc3ccc4[nH]c(=O)[nH]c4c3)C2=O)cc1 (configuration not stated),-58,–,–,
NC(=NCCCCCCN=C(N)/N=C(\N)Nc1ccc(Cl)cc1)/N=C(\N)Nc1ccc(Cl)cc1,–,·,·,
O=C(NC(=S)Nc1ccccc1C(F)(F)F)c1ccccc1F,-244,–,–,
COc1ccc(-c2nc(C(=O)NCC3CCCO3)cc3c2[nH]c2ccccc23)cc1 (configuration not stated),-224,–,–,
O=C(CCn1c2c(c3ccccc31)CCCC2)NNC(=O)c1ccc([N+](=O)[O-])cc1,–,·,·,
Cc1cc(C)c(S(=O)(=O)NCc2ccc3c(c2)cc(C)n3C)c(C)c1,–,·,·,
C#CCOCCOCCOCCNc1nc(N2CCN(C(=O)CCCCCCCCCCNC(=O)Cn3cc(CCCCCN)nn3)CC2)nc(N2CCN(C(=O)CCCCCCCCCCNC(=O)[C@H]([C@@H](C)CC)n3cc(CCCCN=C(N)N)nn3)CC2)n1,–,·,·,
Cc1cccc(NC(=O)CCNS(=O)(=O)c2cccc3nonc23)c1,-68,–,–,
CC(NC(=O)C1CCN(C(=O)c2cccs2)CC1)c1ccc(S(N)(=O)=O)cc1 (configuration not stated),–,·,·,
CC(CCC(C)C(C)(C)C)[C@@H]1CC[C@H]2C3C[C@H](OS(O)(=S)=S)[C@H]4C[C@H](OS(O)(=S)=S)[C@@H](OS(O)(=S)=S)C[C@]4(C)[C@H]3CC[C@]12C (some centres not stated) (tested in a mixture with another compound),–,·,·,
CC(C)N(Cc1cc2ccccc2[nH]c1=O)C(=O)C1CCCCC1,–,·,·,
Cc1ccc(S(=O)(=O)NCCN2CCOCC2)c(C)c1C,-48,–,–,
COC(=O)C1=C(C)N(Cc2ccccc2)C(=NCc2ccc(OC)cc2)N[C@H]1c1cccc(F)c1,–,·,·,
O=[N+]([O-])c1cc(Br)c(O)c(C=Nc2ccc(N3CCOCC3)cc2)c1,–,·,·,
CCCN(CC(=O)Nc1ccccc1C)C(=O)CCCOc1ccc(Br)cc1,–,·,·,
CN(C)CCCN(C(=O)c1ccc(S(=O)(=O)N2CCCCC2)cc1)c1nc2cc3c(cc2s1)OCO3,–,·,·,
